Measurements from ChEMBL document CHEMBL3860041, “Synthesis, biological evaluation and molecular modeling study of some new methoxylated 2-benzylthio-quinazoline-4(3H)-ones as nonclassical antifolates” (Bioorg Med Chem Lett, 2016).

Assays:
Type in all cases: functional
[1] = Growth inhibition of human HL-60(TB) cells at 10 uM after 48 hrs by SRB assay relative to control; settings: HL-60, 48 h, read-out: GI
Summary of the method: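 NCI disease-oriented human tumour cell line screen: primary single-dose assay at 10 μM across the full 60-cell-line panel spanning nine tumour subpanels.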

[2] = Growth inhibition of human K562 cells at 10 uM after 48 hrs by SRB assay relative to control; settings: K562, 48 h, read-out: GI
Summary of the method: (§1)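 NCI 60-cell-line panel, nine tumor subpanels; compounds tested at a single dose of 10 μM in the primary screen.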

[3] = Growth inhibition of human RPMI8226 cells at 10 uM after 48 hrs by SRB assay relative to control; settings: RPMI-8226, 48 h, read-out: GI; summary of the method: as §1
[4] = Growth inhibition of human HOP62 cells at 10 uM after 48 hrs by SRB assay relative to control; settings: HOP-62, 48 h, read-out: GI; summary of the method: as §1
[5] = Growth inhibition of human NCI-H23 cells at 10 uM after 48 hrs by SRB assay relative to control; settings: NCI-H23, 48 h, read-out: GI; summary of the method: as §1
[6] = Growth inhibition of human NCI-H460 cells at 10 uM after 48 hrs by SRB assay relative to control; settings: NCI-H460, 48 h, read-out: GI; summary of the method: as §1
[7] = Growth inhibition of human NCI-H522 cells at 10 uM after 48 hrs by SRB assay relative to control; settings: NCI-H522, 48 h, read-out: GI; summary of the method: as §1
[8] = Growth inhibition of human HCT116 cells at 10 uM after 48 hrs by SRB assay relative to control; settings: HCT-116, 48 h, read-out: GI; summary of the method: as §1
[9] = Growth inhibition of human HCT15 cells at 10 uM after 48 hrs by SRB assay relative to control; settings: HCT-15, 48 h, read-out: GI; summary of the method: as §1
[10] = Growth inhibition of human KM12 cells at 10 uM after 48 hrs by SRB assay relative to control; settings: KM12, 48 h, read-out: GI; summary of the method: as §1
[11] = Growth inhibition of human SW620 cells at 10 uM after 48 hrs by SRB assay relative to control; settings: SW-620, 48 h, read-out: GI
Summary of the method: (§2)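 Primary screen across the full NCI 60 human tumour cell line panel, which covers nine tumour subpanels. A single dose of 10 μM was applied to each line, and growth was recorded for each cell line.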

[12] = Growth inhibition of human SF295 cells at 10 uM after 48 hrs by SRB assay relative to control; settings: SF-295, 48 h, read-out: GI; summary of the method: as §1
[13] = Growth inhibition of human MALME-3M cells at 10 uM after 48 hrs by SRB assay relative to control; settings: read-out: GI; summary of the method: as §1
[14] = Growth inhibition of human M14 cells at 10 uM after 48 hrs by SRB assay relative to control; settings: M14, 48 h, read-out: GI; summary of the method: as §1
[15] = Growth inhibition of human SK-MEL-2 cells at 10 uM after 48 hrs by SRB assay relative to control; settings: SK-MEL-2, 48 h, read-out: GI; summary of the method: as §2
[16] = Growth inhibition of human IGROV1 cells at 10 uM after 48 hrs by SRB assay relative to control; settings: IGROV-1, 48 h, read-out: GI; summary of the method: as §1
[17] = Growth inhibition of human OVCAR5 cells at 10 uM after 48 hrs by SRB assay relative to control; settings: OVCAR-5, 48 h, read-out: GI; summary of the method: as §1
[18] = Growth inhibition of human NCI/ADR-RES cells at 10 uM after 48 hrs by SRB assay relative to control; settings: read-out: GI; summary of the method: as §1
[19] = Growth inhibition of human ACHN cells at 10 uM after 48 hrs by SRB assay relative to control; settings: read-out: GI; summary of the method: as §1
[20] = Growth inhibition of human PC3 cells at 10 uM after 48 hrs by SRB assay relative to control; settings: PC-3, 48 h, read-out: GI; summary of the method: as §1
[21] = Growth inhibition of human BT549 cells at 10 uM after 48 hrs by SRB assay relative to control; settings: BT-549, 48 h, read-out: GI; summary of the method: as §1
[22] = Growth inhibition of human T47D cells at 10 uM after 48 hrs by SRB assay relative to control; settings: read-out: GI; summary of the method: as §2
Cancer cell lines [23] = test: Potency index, ratio of 5-fluorouracil GI50 to compound GI50 for human breast cancer cells
Summary of the method: (§3)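 GI50 for each cell line came from NCI panel testing over a 5-log dose range, with 5-fluorouracil tested alongside as the reference drug. The index relates the 5-fluorouracil GI50 to the compound GI50 within each tumour subpanel.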

Melanoma cell = test: Potency index, ratio of 5-fluorouracil GI50 to compound GI50 for human melanoma cells; summary of the method: as §3
Cancer cell lines [24] = test: Potency index, ratio of 5-fluorouracil GI50 to compound GI50 for human colon cancer cells; summary of the method: as §3
Cancer cell lines [25] = test: Potency index, ratio of 5-fluorouracil GI50 to compound GI50 for human non-small cell lung cancer cells; summary of the method: as §3
[26] = Growth inhibition of human CNS cancer cells after 48 hrs by SRB assay; settings: Cancer cell lines
Summary of the method: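 Five-log dose range against NCI tumor cell lines, monitoring GI50, TGI and LC50 for each cell line; MG-MID values derived across the panel; 5-fluorouracil positive control.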

[27] = Growth inhibition of human leukemia cells after 48 hrs by SRB assay; settings: Leukemia cell; for CC50: read-out: LC50 (the source's name)
Summary of the method: (§4)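 Follow-up NCI panel testing over a 5-log dose range for each cell line. GI50, TGI and LC50 were monitored, with 5-fluorouracil run as the positive control. Values are grouped by tumour subpanel.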

[28] = Growth inhibition of human non-small cell lung cancer cells after 48 hrs by SRB assay; settings: Cancer cell lines; summary of the method: as §4
[29] = Growth inhibition of human ovarian cancer cells after 48 hrs by SRB assay; settings: Cancer cell lines; summary of the method: as §4
[30] = Growth inhibition of human prostate cancer cells after 48 hrs by SRB assay; settings: Cancer cell lines; summary of the method: as §4
[31] = Growth inhibition of human breast cancer cells after 48 hrs by SRB assay; settings: Cancer cell lines; summary of the method: as §4

COc1cc(CSc2nc3ccc(C)cc3c(=O)n2-c2ccccc2)cc(OC)c1OC
inhibition of growth at 10 µM [1]: 87.8%
inhibition of growth at 10 µM [2]: 89.6%
inhibition of growth at 10 µM [3]: 45.1%
inhibition of growth at 10 µM [4]: 62.2%
inhibition of growth at 10 µM [5]: 78%
inhibition of growth at 10 µM [6]: 79.8%
inhibition of growth at 10 µM [7]: 91.7%
inhibition of growth at 10 µM [8]: 73.4%
inhibition of growth at 10 µM [9]: 69.9%
inhibition of growth at 10 µM [10]: 74.7%
inhibition of growth at 10 µM [11]: 70.3%
inhibition of growth at 10 µM [12]: 67.2%
inhibition of growth at 10 µM [13]: 57.6%
inhibition of growth at 10 µM [14]: 82.8%
inhibition of growth at 10 µM [15]: 85.3%
inhibition of growth at 10 µM [16]: 66.8%
inhibition of growth at 10 µM [17]: 53.6%
inhibition of growth at 10 µM [18]: 82.2%
inhibition of growth at 10 µM [19]: 55.3%
inhibition of growth at 10 µM [20]: 51%
inhibition of growth at 10 µM [21]: 80.4%
inhibition of growth at 10 µM [22]: 71.8%
RatioGI50 (Cancer cell lines [23]): 10
RatioGI50 (Melanoma cell): 10
RatioGI50 (Cancer cell lines [24]): 10
RatioGI50 (Cancer cell lines [25]): 10
GI50 [26]: 5.4 µM
LC50 (lethal concentration, 50% net cell kill) [26]: > 100 µM
TGI [26]: 60.9 µM
GI50 [27]: 1.8 µM
TGI [27]: > 100 µM
CC50 [27]: > 100 µM
GI50 [28]: 3 µM
LC50 (concentration killing 50% of cells) [28]: > 100 µM
TGI [28]: 87 µM
GI50 [29]: 4 µM
LC50 (50% lethal concentration) [29]: > 100 µM
TGI [29]: 84.6 µM
GI50 [30]: 3.4 µM
LC50 (concentration killing 50% of cells) [30]: > 100 µM
GI50 [31]: 2.3 µM
LC50 [31]: > 100 µM
TGI [31]: 84.3 µM

COc1cc(CSc2nc3ccc(C)cc3c(=O)n2Cc2ccccc2)cc(OC)c1OC
inhibition of growth at 10 µM [1]: 83%
inhibition of growth at 10 µM [2]: 86.2%
inhibition of growth at 10 µM [3]: 46%
inhibition of growth at 10 µM [4]: 60%
inhibition of growth at 10 µM [5]: 78.7%
inhibition of growth at 10 µM [6]: 82.3%
inhibition of growth at 10 µM [8]: 74.9%
inhibition of growth at 10 µM [9]: 70.8%
inhibition of growth at 10 µM [10]: 74.7%
inhibition of growth at 10 µM [11]: 74.2%
inhibition of growth at 10 µM [12]: 69%
inhibition of growth at 10 µM [13]: 70%
inhibition of growth at 10 µM [14]: 64.4%
inhibition of growth at 10 µM [15]: 99.1%
inhibition of growth at 10 µM [16]: 75.7%
inhibition of growth at 10 µM [17]: 54.7%
inhibition of growth at 10 µM [18]: 87.3%
inhibition of growth at 10 µM [19]: 53.3%
inhibition of growth at 10 µM [20]: 54.1%
inhibition of growth at 10 µM [21]: 65.2%
inhibition of growth at 10 µM [22]: 65.9%
RatioGI50 (Cancer cell lines [23]): 10
RatioGI50 (Melanoma cell): 10
RatioGI50 (Cancer cell lines [24]): 10
RatioGI50 (Cancer cell lines [25]): 10
GI50 [26]: 3.5 µM
LC50 (lethal concentration, 50% net cell kill) [26]: 81.9 µM
TGI [26]: 46.7 µM
GI50 [27]: 2.4 µM
TGI [27]: 85.2 µM
CC50 [27]: > 100 µM
GI50 [28]: 4 µM
LC50 (concentration killing 50% of cells) [28]: 98.2 µM
TGI [28]: 65.9 µM
GI50 [29]: 3.3 µM
LC50 (50% lethal concentration) [29]: 92.7 µM
TGI [29]: 57.6 µM
GI50 [30]: 2.9 µM
LC50 (concentration killing 50% of cells) [30]: > 100 µM
TGI [30]: 60.2 µM
GI50 [31]: 2.8 µM
LC50 [31]: > 100 µM
TGI [31]: 47.5 µM

COc1cc(CSc2nc3ccc(Cl)cc3c(=O)n2Cc2ccccc2)cc(OC)c1OC
inhibition of growth at 10 µM [1]: 85.4%
inhibition of growth at 10 µM [2]: 87.2%
inhibition of growth at 10 µM [3]: 31.3%
inhibition of growth at 10 µM [4]: 62.3%
inhibition of growth at 10 µM [5]: 74.9%
inhibition of growth at 10 µM [6]: 79.5%
inhibition of growth at 10 µM [8]: 79.2%
inhibition of growth at 10 µM [9]: 75.1%
inhibition of growth at 10 µM [10]: 76.4%
inhibition of growth at 10 µM [11]: 71.4%
inhibition of growth at 10 µM [12]: 71.1%
inhibition of growth at 10 µM [13]: 61.2%
inhibition of growth at 10 µM [14]: 64.7%
inhibition of growth at 10 µM [15]: 78.6%
inhibition of growth at 10 µM [16]: 64.7%
inhibition of growth at 10 µM [17]: 53.3%
inhibition of growth at 10 µM [18]: 86.1%
inhibition of growth at 10 µM [19]: 59.7%
inhibition of growth at 10 µM [20]: 44.9%
inhibition of growth at 10 µM [21]: 78.3%
inhibition of growth at 10 µM [22]: 66.1%
RatioGI50 (Cancer cell lines [23]): 2 - 10
RatioGI50 (Melanoma cell): 2 - 10
RatioGI50 (Cancer cell lines [24]): 2 - 10
RatioGI50 (Cancer cell lines [25]): 2 - 10
GI50 [26]: 4.2 µM
LC50 (lethal concentration, 50% net cell kill) [26]: 81.8 µM
TGI [26]: 49.8 µM
GI50 [27]: 3 µM
TGI [27]: 87.9 µM
CC50 [27]: > 100 µM
GI50 [28]: 5.5 µM
LC50 (concentration killing 50% of cells) [28]: 97.6 µM
TGI [28]: 66.5 µM
GI50 [29]: 5.2 µM
LC50 (50% lethal concentration) [29]: > 100 µM
TGI [29]: 75.6 µM
GI50 [30]: 4 µM
LC50 (concentration killing 50% of cells) [30]: > 100 µM
TGI [30]: > 100 µM
GI50 [31]: 3.3 µM
LC50 [31]: > 100 µM
TGI [31]: 59.1 µM
